Target: 20S proteasome (Homo sapiens, UniProt P28072+P28074+Q99436)
Experiment: Proteasome-Glo luminescent assay in MCF-7 cells
Type: cell-based
Conditions: MCF7, read-out: % Inhibition of 20S Proteasome / 20 μg/mL
How it was run: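 MCF-7 cells grown at 37°C, 5% CO2 in RPMI 1640 with 10% FBS, penicillin and streptomycin. Log-phase cells trypsinized, washed extensively, seeded at 7,500/well, incubated overnight. Test compound added in DMSO (final 0.2%), 2 h at 37°C. Luminescent read-out of proteasome chymotrypsin-like, trypsin-like or caspase-like activity. % inhibition versus solvent control. Bortezomib (5, 25 nM) was the positive control.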

Row | SMILES | inhibition at 20 µg/mL [%]
1 | COC(=O)c1cccc(O)c1C(=O)c1c(O)cc(C)cc1O [compound 1, moniliphenone] | 1
2 | COC(=O)[C@]12Oc3c(c(O)cc4c3[C@@H]3C=C[C@]5(C4)C(=C(O)c4c(O)cc(C)cc4[C@@H]5OC(C)=O)C3=O)C(=O)[C@]1(O)C(=O)C=C[C@@H]2O [compound 2, acremoxanthone D] | 58

— article PMC3267898 (The Journal of antibiotics, 2011)
